Activity calls are given as the source filed them. The rule behind the calls is not given here.
Key:
[1] = Cytotoxicity against human OVCAR5 cells by SRB method; assay type: functional
How it was run: (§1)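 NCI-60 in vitro drug screening panel. Values are the molar concentrations giving 50% growth inhibition (GI50) and total growth inhibition (TGI).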

[2] = Cytotoxicity against human SKOV3 cells by SRB method; assay type: functional; conditions: SK-OV-3
How it was run: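 SRB assay in SK-OV-3 cells; percent cell growth per Boyd et al.; GI50, TGI and LC50 fitted from dose–response curves of percent growth; mean ± SE, n = 3 or 4 independent experiments.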

T47D = test: Cytotoxicity against human T47D cells by SRB method; assay type: functional
How it was run: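 NCI-60 in vitro screen panel of human tumor lines; GI50 (molar concentration giving 50% growth inhibition) and TGI (total growth inhibition) taken from dose–response data.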

mTORC1 (Homo sapiens) = mTORC1 (Homo sapiens) (UniProt P42345+Q8N122+Q9BVC4); test: Inhibition of mTORC1 in human HeLa cells assessed as inhibition of S6 kinase phosphorylation at T389 up to 100 nM after 30 mins by Western blotting analysis; assay type: cell-based
Chain of mTORC1 (Homo sapiens) (Q8N122 whole entry, looked up, other chains not shown): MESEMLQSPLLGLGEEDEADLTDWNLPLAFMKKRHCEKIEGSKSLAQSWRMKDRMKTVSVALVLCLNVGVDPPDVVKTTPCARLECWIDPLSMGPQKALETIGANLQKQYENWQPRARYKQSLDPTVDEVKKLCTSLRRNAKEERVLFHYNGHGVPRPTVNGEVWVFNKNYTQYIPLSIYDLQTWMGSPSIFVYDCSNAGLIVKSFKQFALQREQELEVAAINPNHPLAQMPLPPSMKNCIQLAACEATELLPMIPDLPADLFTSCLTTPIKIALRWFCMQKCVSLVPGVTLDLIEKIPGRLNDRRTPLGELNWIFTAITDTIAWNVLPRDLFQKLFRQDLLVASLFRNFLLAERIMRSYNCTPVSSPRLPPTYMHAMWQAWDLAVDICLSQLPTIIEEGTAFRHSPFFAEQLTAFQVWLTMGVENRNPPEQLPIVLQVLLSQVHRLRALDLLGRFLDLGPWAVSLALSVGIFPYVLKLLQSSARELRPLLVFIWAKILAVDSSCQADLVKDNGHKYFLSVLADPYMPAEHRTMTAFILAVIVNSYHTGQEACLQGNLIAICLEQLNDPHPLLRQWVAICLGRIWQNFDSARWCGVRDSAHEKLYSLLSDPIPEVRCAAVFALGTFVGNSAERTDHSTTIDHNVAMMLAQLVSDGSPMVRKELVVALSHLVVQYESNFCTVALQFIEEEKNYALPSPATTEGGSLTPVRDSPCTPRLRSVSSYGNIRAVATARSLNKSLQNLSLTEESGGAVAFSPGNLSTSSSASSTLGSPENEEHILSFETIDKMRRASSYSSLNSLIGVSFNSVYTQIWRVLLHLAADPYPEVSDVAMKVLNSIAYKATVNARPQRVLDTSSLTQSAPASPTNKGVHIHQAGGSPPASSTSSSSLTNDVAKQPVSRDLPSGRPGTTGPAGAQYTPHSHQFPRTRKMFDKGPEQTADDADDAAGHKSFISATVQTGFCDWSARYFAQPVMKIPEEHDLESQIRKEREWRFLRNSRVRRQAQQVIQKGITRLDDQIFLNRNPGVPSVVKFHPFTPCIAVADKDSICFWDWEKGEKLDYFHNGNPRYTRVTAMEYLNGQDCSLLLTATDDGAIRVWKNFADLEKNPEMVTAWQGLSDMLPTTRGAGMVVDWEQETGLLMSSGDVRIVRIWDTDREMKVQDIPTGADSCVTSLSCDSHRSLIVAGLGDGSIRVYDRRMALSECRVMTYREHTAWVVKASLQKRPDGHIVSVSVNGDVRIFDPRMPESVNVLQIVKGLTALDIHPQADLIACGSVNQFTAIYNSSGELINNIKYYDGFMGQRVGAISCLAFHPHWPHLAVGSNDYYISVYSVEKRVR
Chain of mTORC1 (Homo sapiens) (Q9BVC4 whole entry, looked up, other chains not shown): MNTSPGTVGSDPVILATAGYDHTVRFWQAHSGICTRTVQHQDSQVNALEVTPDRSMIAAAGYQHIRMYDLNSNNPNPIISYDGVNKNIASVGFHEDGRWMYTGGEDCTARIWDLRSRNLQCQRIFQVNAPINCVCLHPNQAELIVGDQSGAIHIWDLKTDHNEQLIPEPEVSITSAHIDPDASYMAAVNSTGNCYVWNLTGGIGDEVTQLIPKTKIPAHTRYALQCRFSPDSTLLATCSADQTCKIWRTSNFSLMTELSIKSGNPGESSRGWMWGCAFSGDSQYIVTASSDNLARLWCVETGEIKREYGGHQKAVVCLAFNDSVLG
How it was run: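 HeLa whole-cell lysates after vehicle or compound treatment; equal protein on SDS-PAGE, PVDF blot probed for S6 kinase, P-T389-S6 kinase and actin, ECL detection.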

HeLa = test: Increase in H3K9 methylation in human HeLa cells assessed as high H3K9me3 expression at 200 nM after 1 to 24 hrs by immunoblotting analysis; assay type: functional, cell-based
How it was run: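 HeLa cells treated with vehicle or 200 nM for 1–24 h; log-phase cells lysed with protease inhibitors, equal protein by SDS-PAGE, PVDF transfer, probed for H3K9me3 and actin, ECL detection.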

K562 = test: Cytotoxicity against human K562 cells by SRB method; assay type: functional; how it was run: as §1
A549 = test: Cytotoxicity against human A549 cells by SRB method; assay type: functional; how it was run: as §1
[3] = Cytotoxicity against human HCT15 cells by SRB method; assay type: functional; how it was run: as §1
Malme-3M = test: Cytotoxicity against human MALME-3M cells by SRB method; assay type: functional; how it was run: as §1
[4] = read-out: LC50 (the source's name)

CC(C)[C@@]12SS[C@]3(C(=O)N1C)[C@@H](O)[C@]1(C45c6ccccc6N[C@H]4N4C(=O)[C@@]6(CO)SS[C@@]4(C(=O)N6C)[C@H]5O)c4ccccc4N[C@@H]1N3C2=O (stereo partly drawn)
GI50 ([1]; OVCAR-5): 52.5 nM
TGI ([1]; OVCAR-5): 138 nM
CC50 ([1]; OVCAR-5, read-out: LC50 (the source's name)): 363 nM
GI50 [2]: 11.5 nM
LC50 [2]: 190 nM
TGI [2]: 33.9 nM
GI50 (T47D): 9.1 nM
TGI (T47D): 26.3 nM
CC50 (T47D; [4]): 102 nM
inhibition (mTORC1 (Homo sapiens)): inactive
Activity (HeLa): Active
GI50 (K562): 14.8 nM
TGI (K562): 115 nM
CC50 (K562; [4]): > 50000 nM
GI50 (A549): 26.3 nM
TGI (A549): 93.3 nM
CC50 (A549; [4]): 263 nM
GI50 ([3]; HCT-15): 17 nM
TGI ([3]; HCT-15): 89.1 nM
CC50 ([3]; HCT-15, read-out: LC50 (the source's name)): 479 nM
GI50 (Malme-3M): 7.8 nM
TGI (Malme-3M): 18.6 nM
CC50 (Malme-3M; [4]): 45.7 nM

Source: ChEMBL document CHEMBL3351594, “Cytotoxic dimeric epipolythiodiketopiperazines from the ascomycetous fungus Preussia typharum” (J Nat Prod, 2014)
